Measurements taken from ChEMBL document CHEMBL1157958, “Phenolic compounds from the roots of Lindera fruticosa” (J Nat Prod, 2006).

Columns and labels:
[1] = target: T1, Sterol O-acyltransferase 1 (Homo sapiens) (UniProt P35610); test: Inhibition of human ACAT1 at 0.4 mM
T1 sequence (whole entry): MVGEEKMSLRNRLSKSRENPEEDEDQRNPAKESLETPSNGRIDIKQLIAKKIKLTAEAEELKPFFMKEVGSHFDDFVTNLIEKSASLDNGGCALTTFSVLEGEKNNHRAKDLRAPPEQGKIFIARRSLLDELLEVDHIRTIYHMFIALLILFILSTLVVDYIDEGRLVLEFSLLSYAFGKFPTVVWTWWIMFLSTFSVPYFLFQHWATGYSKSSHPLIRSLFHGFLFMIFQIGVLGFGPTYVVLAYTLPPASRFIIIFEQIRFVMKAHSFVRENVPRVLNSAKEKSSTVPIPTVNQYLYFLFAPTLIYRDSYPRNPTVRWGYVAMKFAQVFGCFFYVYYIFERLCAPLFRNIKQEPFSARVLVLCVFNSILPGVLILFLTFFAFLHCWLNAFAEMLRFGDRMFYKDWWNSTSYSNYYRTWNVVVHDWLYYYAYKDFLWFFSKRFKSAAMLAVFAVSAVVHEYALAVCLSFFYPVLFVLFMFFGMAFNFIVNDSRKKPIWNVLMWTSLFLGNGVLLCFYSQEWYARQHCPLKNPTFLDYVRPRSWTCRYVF
Procedure, shortened: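 Human ACAT-1 inhibition, run by the Brecher and Chan method with slight modifications. Test concentration 0.4 mM; read-out is percent inhibition; data are mean ± standard deviation of three replicates.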

[2] = Antioxidant activity assessed as inhibition of LDL oxidation; type: functional
Procedure, shortened: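 LDL oxidation inhibition, run by a literature method with slight modifications. IC50 in µM; data are mean ± standard deviation of three replicates.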

inhibition [1] | IC50 [2] | Structure (SMILES)
46% | 478 µM | COc1cccc(O)c1C(=O)OCc1ccccc1
43% | 48.1 µM | COc1cc(OC)cc(-c2ccccc2)c1
 | 4.3 µM | CC(C)(Sc1cc(C(C)(C)C)c(O)c(C(C)(C)C)c1)Sc1cc(C(C)(C)C)c(O)c(C(C)(C)C)c1 [PROBUCOL]
31% | 192 µM | COc1c([C@@H](O)c2ccccc2)ccc2c1OCO2
54% | 524 µM | COc1c(C(=O)c2ccccc2)ccc2c1OCO2
30% | 15.5 µM | COc1cc(O)cc(-c2ccccc2)c1
31% | 386 µM | O=c1c2cc(O)ccc2oc2cccc(O)c12
7% | 25.5 µM | COc1c(O)ccc2oc3c(O)cc(O)cc3c(=O)c12
